Source: ChEMBL document CHEMBL1141147, “Development of dual-acting benzofurans for thromboxane A2 receptor antagonist and prostacyclin receptor agonist: synthesis, structure-activity relationship, and evaluation of benzofuran derivatives” (J Med Chem, 2005)
pIC50, pKi: −log10 of the molar value.

Legend:
Homo sapiens [1] = species on record: Homo sapiens; test: Inhibition of ADP (5 uM) induced platelet aggregation in human platelet rich plasma; format: functional, organism-based
Method in brief: (§1)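 Human volunteer blood was citrated 9:1 with 3.8% sodium citrate and spun at 90–140g for 10 min at room temperature to give PRP; platelet-poor plasma came from a 1400g spin and set 100% aggregation. PRP was preincubated 1 min with compound at various concentrations, then stimulated. Light transmission was recorded for 5 min. Percent inhibition was taken against vehicle, N = 3; IC50 is 50% inhibition.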

Homo sapiens [2] = species on record: Homo sapiens; test: Inhibition of U-46,619 (2 uM) induced platelet aggregation in human platelet rich plasma; format: functional, organism-based; method in brief: as §1
Thromboxane A2 receptor = target: T1, Thromboxane A2 receptor (Homo sapiens, UniProt P21731); test: Inhibition of [3H]SQ-29,548 binding to thromboxane A2 receptors (TP) of human platelet membrane
T1 sequence (P21731 whole entry): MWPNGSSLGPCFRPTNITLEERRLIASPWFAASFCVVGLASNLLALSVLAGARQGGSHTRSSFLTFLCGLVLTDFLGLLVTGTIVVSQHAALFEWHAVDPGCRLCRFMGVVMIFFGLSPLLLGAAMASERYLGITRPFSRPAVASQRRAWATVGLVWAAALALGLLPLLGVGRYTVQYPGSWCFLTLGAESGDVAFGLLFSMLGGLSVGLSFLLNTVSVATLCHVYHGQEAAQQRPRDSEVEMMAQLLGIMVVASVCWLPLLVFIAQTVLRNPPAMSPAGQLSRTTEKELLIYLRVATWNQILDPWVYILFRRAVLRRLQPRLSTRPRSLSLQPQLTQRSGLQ
Method in brief: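 Washed human platelets from citrated, indomethacin-treated blood were freeze-thawed three times. Membranes were pelleted at 40000g and used at 10 μg protein in 50 mM Tris, 5 mM MgCl₂, pH 7.4. They were incubated with [³H]SQ-29548 and compound for 30 min at 25 °C, then filtered on GF/C and counted by scintillation. Nonspecific binding was set with 10 μM SQ-29548. Ki = IC50/(1 + L/Kd).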

Prostacyclin receptor = Prostacyclin receptor (Homo sapiens, UniProt P43119); test: Inhibition of [3H]APS-314d binding to prostacyclin receptors (IP) of human platelet membrane
Method in brief: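 Human platelet membranes (10 μg protein; freeze-thawed washed platelets, 40000g pellet) in 50 mM Tris, 5 mM MgCl₂, pH 7.4 were incubated with [³H]APS-314d sodium and compound for 60 min at 4 °C. Bound ligand was separated by GF/C filtration and counted by liquid scintillation. Nonspecific binding was set with 10 μM APS-314d sodium. Ki was derived from IC50 via the Cheng–Prusoff form.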

Homo sapiens [3] = species on record: Homo sapiens; test: Inhibition of U-46,619 (4 uM) induced platelet aggregation in human platelet rich plasma; format: functional, organism-based
Monkey [4] = test: Ex vivo inhibition of platelet aggregation induced by ADP (5 uM) in cynomolgus monkey platelet rich plasma; format: functional, organism-based; conditions: Cercopithecidae
Monkey [5] = test: Ex vivo inhibition of platelet aggregation induced by ADP (10 uM) in cynomolgus monkey platelet rich plasma; conditions: Cercopithecidae

Chain of Prostacyclin receptor (P43119 whole entry): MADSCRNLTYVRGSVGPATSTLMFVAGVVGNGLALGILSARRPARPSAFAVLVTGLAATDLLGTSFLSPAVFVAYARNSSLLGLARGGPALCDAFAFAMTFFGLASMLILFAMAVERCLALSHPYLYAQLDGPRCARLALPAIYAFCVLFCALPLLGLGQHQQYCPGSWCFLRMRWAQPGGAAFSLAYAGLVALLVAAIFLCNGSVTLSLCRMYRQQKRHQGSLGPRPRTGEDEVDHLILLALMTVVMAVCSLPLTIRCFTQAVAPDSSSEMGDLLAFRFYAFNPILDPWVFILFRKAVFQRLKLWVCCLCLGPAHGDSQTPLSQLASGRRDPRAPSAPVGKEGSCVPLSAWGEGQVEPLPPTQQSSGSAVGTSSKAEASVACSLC

Structure (SMILES)	pIC50 (Homo sapiens [1]; Homo sapiens, Plasma)	pIC50 (Homo sapiens [2])	pKi (Thromboxane A2 receptor)	pKi (Prostacyclin receptor)	pIC50 (Homo sapiens [3])	pIC50 (Homo sapiens [1])	pIC50 (Monkey [4])	pIC50 (Monkey [5])
O=C(O)COc1cccc2c(CCSC(c3ccccc3)c3ccccc3)c(CO)oc12	5.48	6.34	7.06	6.12	–	–	–	–
O=C(O)COc1cccc2c(CCCSC(c3ccccc3)c3ccccc3)coc12	5.72	5.80	5.51	6.57	–	–	–	–
O=C(O)COc1cccc2c1CCC=C2CCO/N=C(\c1ccccc1)c1cccnc1	6.77	–	–	–	6.77	–	–	–
O=C(O)COc1cccc2c(CSCC(c3ccccc3)c3ccccc3)coc12	4.70	4.76	5.60	6.17	–	–	–	–
CCC(SCCc1c(CO)oc2c(OCC(=O)O)cccc12)(c1ccccc1)c1ccccc1	4.25	5.42	6.74	5.47	–	–	–	–
CCCC(SCCc1c(CO)oc2c(OCC(=O)O)cccc12)(c1ccccc1)c1ccccc1	< 4.00	4.25	< 5.23	< 5.64	–	–	–	–
O=C(O)COc1cccc2c(CSCCC(c3ccccc3)c3ccccc3)coc12	4.89	5.00	5.51	6.24	–	–	–	–
CC(c1ccccc1)(c1ccccc1)[S+]([O-])CCc1c(CO)oc2c(OCC(=O)O)cccc12 (stereo not given)	5.10	5.77	7.29	< 5.00	–	–	–	–
CC(SCCc1c(CO)oc2c(OCC(=O)O)cccc12)(c1ccccc1)c1ccccc1 [listing 1 of 2 here]	–	6.77	8.35	6.28	–	5.66	–	–
O=C(O)COc1cccc2c(CCCSCCC(c3ccccc3)c3ccccc3)coc12	< 4.00	< 4.00	< 4.82	5.54	–	–	–	–
O=C(O)COc1cccc2c(CCSC(c3ccccc3)c3ccccc3)coc12	5.23	6.25	6.51	–	–	–	–	–
O=C(O)COc1cccc2c(CCSCCC(c3ccccc3)c3ccccc3)coc12	5.28	5.27	< 5.00	6.25	–	–	–	–
O=C(O)COc1cccc2c(CCSCC(c3ccccc3)c3ccccc3)coc12	6.14	6.29	5.51	7.10	–	–	–	–
CC#CCC(C)[C@H](O)/C=C/[C@@H]1[C@H]2c3cccc(CCCC(=O)O)c3O[C@H]2C[C@H]1O (stereo not given in full) [BERAPROST SODIUM]	8.12	–	–	–	8.24	–	–	–
CC(SCCc1c(CCCO)oc2c(OCC(=O)O)cccc12)(c1ccccc1)c1ccccc1	5.05	5.54	7.14	5.24	–	–	–	–
CC(SCCc1coc2c(OCC(=O)O)cccc12)(c1ccccc1)c1ccccc1	5.09	6.24	7.59	6.24	–	–	–	–
O=C(O)COc1cccc2c(CSC(c3ccccc3)c3ccccc3)coc12	< 4.00	< 4.00	5.29	5.33	–	–	–	–
O=C(O)CCC/C=C\C[C@@H]1[C@H](CNNC(=O)Nc2ccccc2)[C@H]2CC[C@H]1O2	< 5.00	–	–	–	7.68	–	–	–
CC(c1ccccc1)(c1ccccc1)S(=O)(=O)CCc1c(CO)oc2c(OCC(=O)O)cccc12	5.52	6.51	8.37	5.72	–	–	–	–
CC(SCCc1c(CCO)oc2c(OCC(=O)O)cccc12)(c1ccccc1)c1ccccc1	6.15	6.27	7.11	6.68	–	–	–	–
O=C(O)COc1cccc2c(CCCSCC(c3ccccc3)c3ccccc3)coc12	5.77	5.85	< 4.82	6.40	–	–	–	–
CC(SCCc1c(CO)oc2c(OCC(=O)O)cccc12)(c1ccccc1)c1ccccc1 [listing 2 of 2 here]	–	–	–	–	6.92	5.66	5.43	6.85
O=C(O)COc1cccc2c(CCSC(c3ccccc3)(c3ccccc3)C(F)(F)F)c(CO)oc12	5.82	6.28	6.82	6.12	–	–	–	–
